Assay outcomes as filed in PubChem BioAssay.
UBC13 polyUb: UBC13 polyubiquitin chain formation inhibitors, primary screen, biochemical, TR-FRET, uHTS. Ubiquitin-conjugating enzyme E2 N (Homo sapiens), P61088. inhibition, % at 20 µM. 330,000 tested, 0.47% active; in the data active = inhibition above about 45%, passing the limit was not always enough
MEKK2 WT-MEK5: modulators of MEK5 binding to wildtype MEKK2, primary screen, biochemical, multiplex bead flow cytometry, Alexa488-MEK5 | binding response (% of control), % at 10 µM | 290,000 tested, 1.1% active | Alexa488-MEK5 binding to MEKK2 WT; actives lie on both sides; in the data active = binding response below about 67% or above about 130%
Apaf-1 inh: inhibitors of human Apaf-1 apoptosome, primary screen, biochemical, DEVD-Rh110 fluorescence, uHTS; Apoptotic protease-activating factor 1 (Homo sapiens), O14727; reconstituted apoptosome caspase-3 activity; inhibition, % at 20 µM; 330,000 tested, 0.71% active; active = inhibition of at least 40% at 20 µM;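 note: plate controls were DMSO wells for no effect and DEVD-CHO caspase inhibitor wells for full effect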
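Material: biochemical Apaf-1 apoptosome reconstitution. Medium: Hepes buffer, pH 7.5. Also added: cytochrome c activation, bis-DEVD rhodamine 110 substrate. Timing: 30 min compound preincubation, 50 min activation, room temperature. Measured by: rhodamine 110 fluorescence at Ex 480/Em 540 nm.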
Pemphigus Ab inh: inhibitors of pemphigus antibody binding to DSG3, primary screen, biochemical, bead-based, flow cytometry, scFv-GFP. Desmoglein-3 (Homo sapiens), P32926. DSG3-coupled beads, scFv-anti-DSG3-GFP binding; stronger effect = lower value. binding (percent of control), % at 10 µM. 310,000 tested, 0.48% active. AID 588358, 2011;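 active = binding more than 3 SD below its plate's average and above zero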;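 note: hits lower antibody fragment binding to DSG3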
MEKK3 PB1 HTS: modulators of MEKK3-MEK5 PB1 binding, primary screen, biochemical, wildtype MEKK3, multiplex bead flow cytometry, Alexa488-MEK5; Mitogen-activated protein kinase kinase kinase 3 (Homo sapiens), Q99759; bead-based flow cytometry, Alexa488-MEK5 binding to MEKK3; actives lie on both sides; 0 = blocked by unlabeled MEK5, 100 = vehicle; binding response (% of control), % at 10 µM; 290,000 tested, 1.4% active;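 active = binding response more than 3 SD above or below the average of its plate-row segment, actives on both sides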;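 note: Alexa488 bead fluorescence after subtracting the streptavidin-only scavenger bead signal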
Target sequence (Q99759 whole entry, looked up): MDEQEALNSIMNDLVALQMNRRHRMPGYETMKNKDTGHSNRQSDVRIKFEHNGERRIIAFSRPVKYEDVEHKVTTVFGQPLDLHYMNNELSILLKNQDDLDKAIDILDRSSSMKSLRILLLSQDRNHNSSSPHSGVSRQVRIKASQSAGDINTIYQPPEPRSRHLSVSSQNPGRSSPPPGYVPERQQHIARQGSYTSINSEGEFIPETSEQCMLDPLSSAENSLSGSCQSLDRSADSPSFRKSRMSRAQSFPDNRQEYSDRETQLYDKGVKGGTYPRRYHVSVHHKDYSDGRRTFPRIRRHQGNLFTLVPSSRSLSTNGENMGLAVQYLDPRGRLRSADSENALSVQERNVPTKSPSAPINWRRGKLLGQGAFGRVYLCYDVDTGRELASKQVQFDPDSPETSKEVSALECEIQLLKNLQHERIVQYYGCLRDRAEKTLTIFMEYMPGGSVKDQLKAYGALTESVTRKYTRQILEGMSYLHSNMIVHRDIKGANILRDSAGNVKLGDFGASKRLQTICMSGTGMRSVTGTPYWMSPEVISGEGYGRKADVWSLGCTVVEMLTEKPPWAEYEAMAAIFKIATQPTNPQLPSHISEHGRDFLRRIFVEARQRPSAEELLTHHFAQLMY
MEKK2mut PB1 HTS: MEK5 binding signal on mutant MEKK2 PB1, primary screen, biochemical, multiplex bead flow cytometry, Alexa488-MEK5 | Alexa488-MEK5 binding to MEKK2 mutant | percent response, % at 10 µM | 290,000 tested, 0.35% active | AID 1530, 2009; in the data active = percent response above about 24%, passing the limit was not always enough
MEKK2wt confirm: modulators of MEK5 binding to wildtype MEKK2, confirmation, biochemical, single concentration, multiplex bead flow cytometry; shares compounds with MEKK3 PB1 HTS; Alexa488-MEK5 binding to MEKK2 WT; actives lie on both sides; binding response (% of control), % at 10 µM; 5,900 tested, 2.4% active; in the data active = binding response below about 16% or above about 210%; inactive = in between
MEKK2mut confirm: mutant MEKK2 PB1-MEK5 binding signal retest – biochemical, single concentration, multiplex bead flow cytometry, confirmation; percent response, % at 10 µM; AID 1893, 2009; Alexa488-MEK5 binding to MEKK2 mutant; shares compounds with MEKK3 PB1 HTS; 5,900 tested, 2% active; in the data active = percent response mostly above about 71%, no sharp cut-off; inactive = mostly below about 38%;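 note: higher means compound restores mutant binding toward wildtype level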
MEKK3 confirm: MEKK3 wild-type PB1 binding to MEK5, inhibitors, confirmation, biochemical, bead multiplex flow cytometry, single concentration, wildtype | shares compounds with MEKK3 PB1 HTS | Alexa488-MEK5 binding to MEKK3; stronger effect = lower value | binding response (% of control), % at 10 µM | 5,900 tested, 1.8% active;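 active = binding response below 72% of control, or above a set upper limit, though filed actives all read lower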;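 note: 100% = DMSO only wells and 0% = binding blocked by excess unlabeled MEK5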
* hit, by the source's call; ? = inconclusive; / = no result given; [ ] = another dose, or the depositor's remark. A selection: hits, their analogues and other compounds. The true share with any hit is near 3.2%.

SMILES	UBC13 polyUb	MEKK2 WT-MEK5	Apaf-1 inh	Pemphigus Ab inh	MEKK3 PB1 HTS	MEKK2mut PB1 HTS	MEKK2wt confirm	MEKK2mut confirm	MEKK3 confirm
Cc1ccc(NC(=O)N2CCOCC2)cc1NC(=O)N1CCOCC1	/	/	/	96	/	/	/	/	/
COC(=O)C1=C[C@@H](C(=O)OC)[C@@H]2C3=C(C(=O)[C@]2(CC(C)C)NC(=O)c2ccccc2)[C@H](C)n2c(=O)n(-c4ccccc4)c(=O)n2[C@@H]3C1	-1	105	-7	103	109	5	/	/	/
O=C(O)C(Cc1ccccc1)N1C(=O)/C(=C/C=C/c2ccco2)SC1=S (stereo unspecified)	/	40*[inhibitor]	/	88	37*[inhibitor]	-16	89	-5	97
NC(=O)C1CCCN(C(=O)c2cccc(NC(=O)c3cccs3)c2)C1 (stereo unspecified)	-5	/	-4	99	/	/	/	/	/
O=c1[nH]c2ccccc2n2cnnc12	4	126	4	101	147*	6	100	6	105
CCOc1cc(/C=N/O)cc(Br)c1OCC	9	100	4	/	124*	6	103	0	102
COc1ccc(/C=C(/NC(=O)c2ccccc2)C(=O)N/N=C/c2ccncc2)cc1	-14	2.0*[inhibitor]	2	82	2.0*[inhibitor]	-15	102	3	102
O=C(NCCN1CCN(Cc2ccccc2)CC1)Nc1cc(Cl)cc(Cl)c1	11	139*	16	/	106	34	144	31	108
Oc1ccc(Cl)cc1/C=C/c1ccc2cccc(O)c2n1	-38	119	18	95	128*	0	94	-8	103
Cc1ccc(/C=N/NC(=O)c2csc(C)c2)o1	-13	100	0	118	95	0	/	/	/
COc1ccc(OC)c(-c2nn(-c3ccccc3)cc2C(=O)NC2(C)CCS(=O)(=O)C2)c1 (stereo unspecified)	/	/	/	96	/	/	/	/	/
COCCSc1nnc(NS(=O)(=O)c2ccc(F)cc2)s1	-3	119	-16	101	136*	0	105	19	106
O=C1OC[C@H]2CCCN2C(=O)[C@@H](CC(=O)N(CCO)Cc2ccccc2)C/C=C\C[C@@H]1Cc1ccc(F)cc1	-2	/	13	101	/	/	/	/	/
COc1cc(/C=N/NC(=O)C2c3ccccc3Oc3ccccc32)ccc1O	-7	125	11	102	122*	14	104	0	107
Cc1cc(=O)c2c(C)ccc(C)c2[nH]1	11	85	-5	88	74*[inhibitor]	-25	103	2	105
CCOc1ccccc1CN1C(=O)c2ccccc2C1C(=O)NC(C)CC (stereo unspecified)	-8	123	5	102	128*	5	97	-7	97
Cc1ccc(NC(=O)NNC(=O)C2CC(c3cccnc3)=NO2)cc1 (stereo unspecified)	-4	92	1	92	89	-5	/	/	/
CCCNC(=O)Cc1c(C)oc2ccccc12	0	119	-10	/	130*	32	99	-5	99
CN(c1ccccc1)S(=O)(=O)c1cccc(NC(=O)Nc2ccc(Cl)cc2C#N)c1	14	95	6	97	94	-2	/	/	/
CCCCCCC(=O)N=Nc1c(O)[nH]c2ccc([N+](=O)[O-])cc12	0	98	-8	95	99	-1	/	/	/
O=C(O)c1ccccc1NS(=O)(=O)c1cccc(NS(=O)(=O)c2cc(Br)ccc2Br)c1	1	/	2	100	/	/	/	/	/
COc1cccc(-c2nc3ccccc3s2)c1O	1	121	15	100	117	-1	/	/	/
Cc1ccc(C23CC4CC(CC(NC(=O)NCCN(C)C)(C4)C2)C3)cc1	9	156*	15	100	107	31*	21	-25	35*
CC(CCc1ccccc1)NC(=O)C(C)OC(=O)c1ccco1 (stereo unspecified)	0	/	-7	100	/	/	/	/	/
O=C(NC1CC1)C1CCCN1C(=O)NC1CCCCC1 (stereo unspecified)	8	106	-7	97	102	1	/	/	/
SMILES	UBC13 polyUb	MEKK2 WT-MEK5	Apaf-1 inh	Pemphigus Ab inh	MEKK3 PB1 HTS	MEKK2mut PB1 HTS	MEKK2wt confirm	MEKK2mut confirm	MEKK3 confirm
CC1CCN(C(CNS(=O)(=O)c2ccccc2)c2ccccc2)CC1 (stereo unspecified)	0	/	2	?	/	/	/	/	/
COc1ccc(-c2ccc3c(N)c(C(=O)c4cccc(OC)c4)sc3n2)cc1	-9	85	3	91	93	-3	/	/	/
CCCCOC(=O)c1ccc(NC(=O)C(=O)NCc2ccco2)cc1	-2	110	-8	104	136*	0	88	-13	91
NC(=S)Nc1cccc2cnccc12	0	111	-7	103	109	9	/	/	/
CCCCN(C(=O)c1ccc(N(C)S(=O)(=O)c2ccc(C)cc2)cc1)c1c(N)n(CC(C)C)c(=O)[nH]c1=O	/	/	/	83	/	/	/	/	/
CC(OC(=O)CC1Sc2ccccc2NC1=O)C(=O)N(C)Cc1ccccc1 (stereo unspecified)	/	/	/	53	/	/	/	/	/
CCc1cccc(NC(=O)CCCn2c(=O)[nH]c3ccsc3c2=O)c1	9	102	5	/	101	-2	/	/	/
